EPA's CvTdb concentration-time database

How the values were obtained:
[1] = tested on: human; assay: concentration in blood after dosing
Procedure, shortened: (§1)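 Sampling and analytical methods are those of each source and frequently went unreported. The concentration-versus-time and amount-versus-time points were compiled from published in vivo toxicokinetic studies and two structured collections. Most were digitised from plot screenshots with WebPlotDigitizer, with others copied from tables, in the reported units.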

[2] = tested on: Rat; assay: concentration in kidney after dosing; conditions: 1 h; dosed: Potassium Perfluorobutane Sulfonate; 20 mg/kg; oral; Male; Harlan Sprague Dawley
[3] = tested on: Rat; assay: concentration in liver after dosing; conditions: 6 h; dosed: Potassium Perfluorobutane Sulfonate; 20 mg/kg; oral; Male; Harlan Sprague Dawley
[4] = tested on: Rat; assay: concentration in kidney after dosing; conditions: 6 h; dosed: Fluorotelomer alcohol 8+2; 24 mg/kg; oral; Male; Harlan Sprague Dawley
[5] = tested on: Rat; assay: concentration in liver after dosing; conditions: 6 h; dosed: Fluorotelomer alcohol 8+2; 24 mg/kg; oral; Male; Harlan Sprague Dawley
[6] = tested on: Rat; assay: concentration in plasma after dosing; conditions: dosed: 678-39-7, 40 mg/kg, iv, Male, F344
[7] = tested on: Rat; assay: concentration in plasma after dosing; conditions: 3 h; dosed: Fluorotelomer alcohol 8+2; 12 mg/kg; oral; Male; Harlan Sprague Dawley
[8] = tested on: Rat; assay: concentration in plasma after dosing; conditions: dosed: 678-39-7, 40 mg/kg, iv, Male, F344; remark: listed apart in the source
[9] = tested on: Mouse; assay: concentration in plasma after dosing; conditions: 2 h; dosed: 2-Hydroxy-4-methoxybenzophenone; 50 mg/kg; iv; Female; B6C3F1
[10] = tested on: Mouse; assay: concentration in plasma after dosing; conditions: dosed: 2-Hydroxy-4-methoxybenzophenone, 100 mg/kg, oral, Female, B6C3F1
[11] = tested on: monkey; assay: concentration in blood after dosing; conditions: dosed: methanol, inhalation, duration: 6 hr, male, Macaca mulatta
Procedure, shortened: as §1

[12] = tested on: monkey; assay: concentration in blood after dosing; negative times count back from the end of exposure; conditions: dosed: methanol, 1200 ppm, inhalation, duration: 6 hr, male, Macaca mulatta
Procedure, shortened: as §1

[13] = tested on: Rat; assay: concentration in plasma after dosing; conditions: dosed: Nitrite, 20 mg/kg, iv, Male, F344
[14] = tested on: Rat; assay: concentration in plasma after dosing; conditions: dosed: Nitrite, 80 mg/kg, oral, Female, F344
[15] = tested on: mouse; assay: concentration in blood after dosing; conditions: dosed: benzo[a]pyrene, 15 mg/kg, oral, C57BL/6J
Procedure, shortened: as §1

CC(C)(C)O [tert-butyl alcohol]
[1], inhalation, duration: 4 hr
Conditions | concentration in blood [nM]
1.944 h, dosed: methyl tert-butyl ether, 4.5 ppm | 1930
1.995 h, dosed: methyl tert-butyl ether, 38.7 ppm | 22200
2.028 h, dosed: ethyl tert-butyl ether, 40.6 ppm | 12800
2.045 h, dosed: ethyl tert-butyl ether, 4.5 ppm | 1690
3.934 h, dosed: methyl tert-butyl ether, 4.5 ppm | 1730
3.985 h, dosed: methyl tert-butyl ether, 38.7 ppm | 17800
4.023 h, dosed: ethyl tert-butyl ether, 4.5 ppm | 1620
4.023 h, dosed: ethyl tert-butyl ether, 40.6 ppm | 11000
5.95 h, dosed: methyl tert-butyl ether, 4.5 ppm | 1580
6.001 h, dosed: methyl tert-butyl ether, 38.7 ppm | 12500
6.034 h, dosed: ethyl tert-butyl ether, 4.5 ppm | 1170
6.034 h, dosed: ethyl tert-butyl ether, 40.6 ppm | 9280
7.952 h, dosed: methyl tert-butyl ether, 4.5 ppm | 917
7.96 h, dosed: ethyl tert-butyl ether, 4.5 ppm | 1100
7.977 h, dosed: ethyl tert-butyl ether, 40.6 ppm | 8400
8.017 h, dosed: methyl tert-butyl ether, 38.7 ppm | 10000
9.972 h, dosed: ethyl tert-butyl ether, 4.5 ppm | 771
9.972 h, dosed: ethyl tert-butyl ether, 40.6 ppm | 6190
10.03 h, dosed: methyl tert-butyl ether, 38.7 ppm | 8310
11.93 h, dosed: ethyl tert-butyl ether, 4.5 ppm | 905
11.98 h, dosed: ethyl tert-butyl ether, 40.6 ppm | 5880
12.05 h, dosed: methyl tert-butyl ether, 38.7 ppm | 5730
18 s, dosed: methyl tert-butyl ether, 4.5 ppm | 2660
20 s, dosed: methyl tert-butyl ether, 38.7 ppm | 21800
23.91 h, dosed: ethyl tert-butyl ether, 40.6 ppm | 2670
23.99 h, dosed: methyl tert-butyl ether, 38.7 ppm | 1140
61 s, dosed: ethyl tert-butyl ether, 4.5 ppm | 1870
61 s, dosed: ethyl tert-butyl ether, 40.6 ppm | 14300

[1], dosed: methyl tert-butyl ether, oral
Conditions | concentration in blood [nM]
0.9669 h, 5 mg | 463
1.015 h, 15 mg | 1880
1.979 h, 15 mg | 1700
1.982 h, 5 mg | 430
2.968 h, 15 mg | 1580
2.972 h, 5 mg | 391
3.958 h, 15 mg | 1510
3.961 h, 5 mg | 370
5.915 h, 5 mg | 318
5.962 h, 15 mg | 1230
7.92 h, 5 mg | 290
7.966 h, 15 mg | 983
9.925 h, 5 mg | 236
9.97 h, 15 mg | 937
11.95 h, 15 mg | 806
12.01 h, 5 mg | 199
23.95 h, 15 mg | 268
23.99 h, 5 mg | 53.5

O=S(=O)([O-])C(F)(F)C(F)(F)C(F)(F)C(F)(F)F.[K+] [Potassium Perfluorobutane Sulfonate]
Conditions | concentration in kidney [ng/g] | concentration in liver [ng/g]
[2] | 22700 | –
[3] | – | 51600

O=C(O)C(F)(F)C(F)(F)C(F)(F)C(F)(F)C(F)(F)C(F)(F)C(F)(F)F [Perfluorooctanoic acid]
Conditions | concentration in kidney [ng/g] | concentration in liver [ng/g] | concentration in plasma [ng/mL]
[4] | 421 | – | –
[5] | – | 1450 | –
[7] | – | – | 392

concentration in plasma [ng/mL]
Conditions | 0.25 h | 5 min | 6 h | 24 h
[6] | – | 350000 | 66100 | –
[8] | 671 | – | 1310 | 819

COc1ccc(C(=O)c2ccccc2)c(O)c1 [2-Hydroxy-4-methoxybenzophenone]
Conditions | concentration in plasma [ng/mL]
[9] | 311

[10]
Conditions | concentration in plasma [ng/mL]
0.25 h | 151
2 h | 13.9
2.5 min | 29.6
3 h | 9.13
10 min | 62.3

CO [methanol]
Conditions | concentration in blood [ng/mL]
[11], 0.5142 h, 2000 ppm | 54500
[11], 0.5644 h, 1200 ppm | 35700
[11], 1.044 h, 1200 ppm | 31200
[11], 1.066 h, 2000 ppm | 52700
[11], 1.558 h, 1200 ppm | 31400
[11], 1.603 h, 2000 ppm | 47700
[11], 2.036 h, 1200 ppm | 27700
[11], 2.065 h, 2000 ppm | 39000
[11], 3.014 h, 1200 ppm | 21100
[11], 3.019 h, 2000 ppm | 40300
[11], 4.525 h, 1200 ppm | 14300
[11], 4.556 h, 2000 ppm | 24100
[11], 6.067 h, 2000 ppm | 16300
[11], 6.073 h, 1200 ppm | 10300
[11], 8.074 h, 2000 ppm | 9200
[11], 8.076 h, 1200 ppm | 7660
[11], 10 h, 1200 ppm | 7870
[11], 10.06 h, 2000 ppm | 7580
[11], 97 s, 1200 ppm | 38600
[11], 101 s, 2000 ppm | 65800
[12], -3.07 h, during exposure | 21000
[12], -5.081 h, during exposure | 8330
[12], -5.593 h, during exposure | 4820
[12], -98 s, during exposure | 26900

[12]
Conditions | concentration in blood [ng/mL]
0.9399 h | 16100
1.959 h | 9030
2.967 h | 4920
4.499 h | 3110
6.031 h | 903

O=N[O-] [Nitrite]
concentration in plasma [ng/mL]
Conditions | 0.5 h | 1.25 h | 4 h | 10 min
[13] | – | 1700 | – | 4800
[14] | 5200 | – | 2300 | –

c1ccc2c(c1)cc1ccc3cccc4ccc2c1c34 [benzo[a]pyrene]
[15]
Conditions | concentration in blood [ng/mL]
0.4576 h | 68.9
0.4733 h | 61
0.9942 h | 148
1.01 h | 190
1.436 h | 196
1.452 h | 276
1.957 h | 239
1.989 h | 253
3.014 h | 282
3.046 h | 85
4.04 h | 258
4.072 h | 15.5
4.94 h | 8.52
5.934 h | 6.45
6.013 h | 252
9.028 h | 65.1
11.99 h | 18.4
14.99 h | 6.86
